Screening data from PubChem.
A selection: hits, their analogues and other compounds. The true share with any hit is near 3.1%.
aDG glyco up – alpha-DG glycosylation activation; hit rate 0.22% among 360,000; activation, % at 10 µM; Pro5-aDG cells, alpha-DG glycosylation AlphaScreen (IIH6); 0% Pro5, 100% B10-LARGE cell signal; AID 624168;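 active = activation of at least 8% versus controls, or a plate z-score of at least 8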;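 note: Pro5 are CHO cells carrying HIG-tagged alpha-DG that lacks glycosylation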
V-ATPase pH – regulators of yeast V-ATPase proton transport; S. cerevisiae, pHLuorin cytosolic pH fluorescence; response, % at 10 µM; hit rate 0.37% among 350,000; in the data active = response mostly above about 7.3%, no sharp cut-off; inactive = mostly below about 5.4%; note: actives read high
MPTP inh – inhibitors of mitochondrial permeability transition pore; isolated mouse mitochondria, Ca2+ swelling absorbance, 30 min; inhibition, % at 10 µM; hit rate 1.4% among 360,000;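 active = inhibition of 50% or more, scaled per plate between neutral and stimulator controls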;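 note: 0% = DMSO wells given calcium and 100% = 1 mM EGTA wells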
ADAM17 inh – ADAM17 inhibition, QFRET primary screen. P78536. recombinant ADAM17, EDANS/DABCYL FRET peptide cleavage. inhibition, % at 6.95 µM. hit rate 0.83% among 370,000;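 active = inhibition above the mean of compounds lying between control limits plus 3 SD, set per campaign, cut at about 8.5% in these data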;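 note: 0% = DMSO-only wells as the low control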
ADAM10 inh – inhibitors of human ADAM10. O14672. hit rate 0.62% among 370,000. inhibition, % at 7 µM. recombinant ADAM10, EDANS/DABCYL FRET peptide cleavage, 3 h. AID 720582;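 active = inhibition above a per-campaign cutoff equal to the mean of compounds falling between control-based bounds plus 3 SD, cut at about 20% in these data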;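 note: 0% = DMSO wells while the 100% control is not disclosed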
Target sequence (O14672 214-748 limits assumed): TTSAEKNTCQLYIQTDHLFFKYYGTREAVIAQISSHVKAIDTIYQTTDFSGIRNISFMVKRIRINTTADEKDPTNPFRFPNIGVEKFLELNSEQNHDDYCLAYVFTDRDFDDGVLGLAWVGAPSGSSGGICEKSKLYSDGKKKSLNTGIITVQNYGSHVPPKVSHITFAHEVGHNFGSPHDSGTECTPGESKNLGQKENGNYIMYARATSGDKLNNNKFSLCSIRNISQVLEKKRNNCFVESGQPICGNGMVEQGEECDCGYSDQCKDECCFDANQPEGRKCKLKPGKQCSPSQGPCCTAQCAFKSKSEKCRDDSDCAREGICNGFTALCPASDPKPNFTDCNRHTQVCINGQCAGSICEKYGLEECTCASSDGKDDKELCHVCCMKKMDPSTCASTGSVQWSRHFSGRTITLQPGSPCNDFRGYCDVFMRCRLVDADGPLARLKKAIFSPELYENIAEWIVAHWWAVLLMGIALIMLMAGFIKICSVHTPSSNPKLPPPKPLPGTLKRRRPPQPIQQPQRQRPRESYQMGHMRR
Lipid droplet – hepatic lipid droplet formation modulation. hit rate 0.4% among 240,000. AML12 mouse hepatocytes, oleate lipid droplets, BODIPY imaging. AID 1656. inhibition, % at 6.5 µM;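 active = lipid droplet intensity inhibited by at least 50%, with more than 500 cells counted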
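Assay system: AML12 hepatocytes (mouse); Probe or stimulus: oleic acid at 100 µM to induce lipid droplet formation; Dosing: compound at 6.5 µM only; Schedule: compound with oleate, overnight; Detection: fluorescence imaging, 20x objective, two fields per well; Measure: % inhibition of lipid droplet signal.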
ADAM10 confirm – confirmation of inhibitors of human ADAM10 | shares compounds with ADAM10 inh | ADAM10 QFRET peptide cleavage, EDANS fluorescence | inhibition, % at 6.95 µM | hit rate 1% among 2,100 | AID 743208;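 active = inhibition above about 20% chosen separately for each screening run, limit read from the data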;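 note: 0% = DMSO wells and 100% = marimastat wells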
ADAM17 ctr – counter-screen for ADAM10 exosite inhibitors: inhibitors of human ADAM17 | inhibition, % at 6.95 µM | shares compounds with ADAM10 inh | hit rate 0.5% among 2,100 | ADAM17 QFRET peptide cleavage, EDANS fluorescence;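 active = mean triplicate inhibition above the solvent-only control wells' mean plus 3 SD, cut at about 12% in these data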;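 note: 0% = DMSO wells and 100% = marimastat wells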
Starred values were filed as active, the others as inactive; i = inactive; nt = not tested or not shown.

SMILES	aDG glyco up	V-ATPase pH	MPTP inh	ADAM17 inh	ADAM10 inh	Lipid droplet	ADAM10 confirm	ADAM17 ctr
CCCNC(=O)C(Cc1cccc(OC)c1)NC(=O)c1ccc(C(C)(C)C)cc1 (stereo unspecified)	0.2	-2.2	0.2	0.8	82.6*	nt	0.2	0.1
CCN(CC)c1ccc(NC(=O)CSc2nc3ccccc3c(=O)n2-c2ccc(C)cc2)cc1	nt	nt	nt	5.4	38.4*	nt	12.8	6.2
Cc1ccc(NC(=S)Nc2ccc(F)cc2)c(C)c1	0.1	-11.6	2.2	0.3	20.8*	-4.6	-0.1	0.1
CCOC(=O)C(Cc1ccnc2ccccc12)=NO	0.3	0.9	-1.7	1.2	19.9*	nt	-0.5	-0.5
O=C(Nc1ccccc1)OCCNC(=O)c1cccc(Cl)c1	0.7	-1.2	2.7	2.3	-4.7	8.6	nt	nt
Cc1sc2nc(CSc3ccccc3)nc(N3CCC(C(N)=O)CC3)c2c1C	-0.5	-2.2	-1.9	7.2	20.1*	-10.9	2.6	0.5
COc1cc([N+](=O)[O-])ccc1NC(=O)Cc1ccccc1	0.6	1.4	-1.0	-5.1	-1.4	1.2	nt	nt
COc1ccc(CCN(C)C(=O)COc2ccc(C(=O)c3ccccc3)cc2)cc1OC	0.1	-1.4	-1.2	-2.8	-3.8	nt	nt	nt
O=C(C1CCCN(S(=O)(=O)c2cccs2)C1)N1CCN(Cc2ccccc2)CC1 (stereo unspecified)	nt	nt	nt	-0.3	-10.6	nt	nt	nt
CCCCOCCCNC(=O)C[C@@H]1C(=O)N2CCCC3=C2[C@@]1(C(=O)OCC)CCC3	nt	nt	nt	-1.2	-5.2	nt	nt	nt
CC(C)c1ccc(C(=O)NCCCNC(=O)c2cnccn2)cc1	-0.1	-10.2	1.4	-0.6	50.6*	-3.9	-0.2	-0.3
CC(C)C(=O)OCC(=O)Nc1ccc(N=Nc2ccccc2)cc1	-0.5	0.3	1.6	7.0	24.6*	-11.8	-0.2	1.0
COc1ccccc1-c1cc(C(=O)N/N=C/C=C/c2ccccc2[N+](=O)[O-])c2ccccc2n1	0.0	1.2	0.6	8.1	20.2*	-3.2	7.8	2.2
COC(=O)c1ccccc1COc1cccn2c(N(C)Cc3cccs3)c(C)nc12	3.0	nt	31.0	-1.9	-12.4	nt	nt	nt
COc1ccc(-c2nn(-c3ccccc3)cc2CNC(=O)c2cccc([N+](=O)[O-])c2)cc1	0.2	-0.1	7.7	8.3	20.9*	-18.2	4.3	1.3
COc1ccc(CCNC(=O)CCC(=O)N2CCOc3ccc(C)cc32)cc1OC	-0.1	-1.0	-1.7	-2.3	-10.4	-1.0	nt	nt
O=C(O)C(Nc1nc(C(F)(F)F)nc2ccccc12)c1ccccc1 (stereo unspecified)	0.0	0.9	-1.3	0.7	19.8*	-2.4	1.4	0.7
COc1ccc(OC)c(S(=O)(=O)N(CC(=O)NC2CCC(C)CC2)c2cc(C)cc(C)c2)c1 (stereo unspecified)	nt	nt	nt	0.5	-7.2	nt	nt	nt
COc1ccc(C)cc1NC(=O)CC(O)(C(F)(F)F)C(F)(F)F	-0.3	-0.1	8.5	2.5	5.1	-6.8	nt	nt
COc1ccc(C2=CCN(C)C(=O)N2c2ccc([N+](=O)[O-])cc2)cc1	nt	nt	nt	-1.9	4.3	nt	nt	nt
COc1ccc(C(=O)Oc2ccc3ccc(=O)oc3c2)cc1OC	0.0	-0.9	0.3	-340.4	i	-19.6	nt	nt
O=C(CSc1nnc(-c2ccccc2)n1-c1ccc(Cl)cc1)c1ccc(F)cc1	nt	nt	nt	-11.0	-44.1	nt	nt	nt
CCN(Cc1cn(Cc2ccccc2)nn1)S(=O)(=O)c1ccc(N2CCCC2)cc1Br	nt	nt	nt	2.7	4.2	nt	nt	nt
COc1ccc(Cl)cc1NC(=O)CN(C)C(=O)CN1C(=O)NC(C)(c2ccc3ccccc3c2)C1=O (stereo unspecified)	-0.2	0.6	-0.3	4.9	27.3*	nt	2.2	0.0
COC(=O)C1CN(Cc2cn(Cc3ccc(Cl)cc3)nn2)CCS(=O)(=O)N1Cc1ccc(Cl)cc1 (stereo unspecified)	nt	nt	nt	1.5	3.2	nt	nt	nt
